Laboratory results as given in ChEMBL document CHEMBL3526029, “Disposition and metabolism of GSK2251052 in humans: a novel boron-containing antibiotic” (Drug Metab Dispos, 2013).

How the values were obtained:
[1] = Drug recovery in healthy human urine at 1500 mg, iv infusion for 1 hr as single dose after 168 hrs; assay type: ADME, organism-based; details: read-out: Drug recovery
[2] = test system: Homo sapiens; assay: Toxicity in healthy human assessed as serious adverse events at 1500 mg, iv infusion for 1 hr as single dose; assay type: organism-based; details: in vivo
Outline: (§1)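 Single-center, open-label phase I study in six healthy adult males, fasted ≥10 h. Each got one 1500 mg [14C]GSK2251052 dose as a constant-rate 1-h IV infusion. Safety was monitored throughout, with follow-up for at least 336 h after dosing.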

[3] = Drug metabolism in cynomolgus monkey kidney S9 fraction assessed as (S)-3-(3-(aminomethyl)-1-hydroxy-1,3-dihydrobenzo[c][1,2]oxaborol-7-yloxy)propanoicacid formation at 50 to 500 uM after 3 hrs by liquid scintillation counting in presence of NAD+; assay type: ADME, Macaca fascicularis; details: s9, 3 h
Outline: (§2)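 [14C]GSK2251052 was incubated in triplicate for 1 or 3 h at 37°C with 4 mg/ml S9 (monkey liver, lung or kidney; human liver), liver cytosol or liver microsomes and 7.5 mM NAD+. Buffer was pyrophosphate at pH 7.4, 8.4 or 8.8. Controls lacked cofactor or enzyme. Reactions were quenched with acetonitrile, counted by LSC, and pooled for radio-HPLC.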

[4] = test system: Blood; assay: AUC (0 to infinity) in healthy human whole blood assessed as radioactivity at 1500 mg, iv infusion for 1 hr as single dose; assay type: ADME, organism-based; set-up: dose 1500 mg, route intravenous, time infinity; details: in vivo
Outline: (§3)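 Six fasted healthy men received 1500 mg [14C]GSK2251052 as a 1-h i.v. infusion. Blood and plasma were sampled from predose to 336 h after infusion start. Radioactivity was counted by LSC; plasma below 870 ng eq/ml was reanalysed by accelerator MS, with predose background subtracted. Noncompartmental analysis used actual sampling times, linear-up/log-down trapezoids and CL = dose/AUC(0-∞).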

[5] = Total drug recovery in healthy human at 1500 mg, iv infusion for 1 hr as single dose after 192 hrs; assay type: ADME, organism-based; details: in vivo, read-out: Drug recovery
[6] = Drug recovery in healthy human urine at 1500 mg, iv infusion for 1 hr as single dose after 144 hrs; assay type: ADME, organism-based; details: read-out: Drug recovery
[7] = Drug metabolism in cynomolgus monkey liver S9 fraction assessed as (S)-3-(3-(aminomethyl)-1-hydroxy-1,3-dihydrobenzo[c][1,2]oxaborol-7-yloxy)propanoicacid formation at 50 to 500 uM after 3 hrs by liquid scintillation counting in presence of NADPH regeneration system; assay type: ADME, subcellular, Macaca fascicularis; details: s9, 3 h
[8] = test system: Blood; assay: Volume of distribution at steady state in healthy human whole blood assessed as radioactivity at 1500 mg, iv infusion for 1 hr as single dose; assay type: ADME, organism-based; details: in vivo
Outline: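 Healthy males got a 1500 mg [14C] dose as a 1-h IV infusion. K2EDTA blood was taken at serial times to 336 h. Radioactivity in blood and plasma was measured by LSC; plasma below 870 ng eq/ml was re-measured by accelerator mass spectrometry. Vss = CL × MRT, with CL = dose/AUC(0-∞), from noncompartmental analysis on actual times.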

[9] = Drug recovery in healthy human urine at 1500 mg, iv infusion for 1 hr as single dose after 336 hrs; assay type: ADME, organism-based; details: read-out: Drug recovery
[10] = test system: Liver microsome; assay: Drug metabolism in human liver microsomes assessed as (S)-3-(3-(aminomethyl)-1-hydroxy-1,3-dihydrobenzo[c][1,2]oxaborol-7-yloxy)propanoicacid formation at 50 to 500 uM after 3 hrs by liquid scintillation counting in presence of NAD+; assay type: ADME; outline: as §2
[11] = Total drug recovery in healthy human at 1500 mg, iv infusion for 1 hr as single dose after 72 hrs; assay type: ADME, organism-based; details: in vivo, read-out: Drug recovery
Outline: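 Six healthy adult males, fasted ≥10 h, got one 1500 mg [14C]GSK2251052 dose ([…], 0.56 MBq) as a constant-rate 1-h IV infusion in 0.9% NaCl. Urine was collected at 0–6, 6–12 and 12–24 h, then in 24-h blocks to 336 h; feces in 24-h blocks. Urine was counted directly by LSC; feces were homogenized and combusted in duplicate before LSC. Cumulative recovery is given as mean % of dose.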

[12] = Drug recovery in healthy human urine at 1500 mg, iv infusion for 1 hr as single dose after 120 hrs; assay type: ADME, organism-based; details: read-out: Drug recovery
[13] = Drug recovery in healthy human feces at 1500 mg, iv infusion for 1 hr as single dose after 336 hrs; assay type: ADME, organism-based; details: read-out: Drug recovery
[14] = test system: Plasma; assay: Half life in healthy human plasma assessed as radioactivity at 1500 mg, iv infusion for 1 hr as single dose; assay type: ADME, organism-based; details: in vivo
Outline: (§4)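 Healthy men got a single 1500 mg [14C] dose by 1 h i.v. infusion. K2EDTA blood was sampled up to 336 h. Radioactivity in blood and plasma was measured by LSC, with AMS for plasma below LLQ. Parent and M3 were measured by LC/MS/MS (5–10,000 ng/ml range). Noncompartmental analysis used actual times, with t1/2 = ln2/λz and Tmax observed directly, timed from infusion start.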

[15] = test system: Homo sapiens; assay: Toxicity in healthy human assessed as mortality at 1500 mg, iv infusion for 1 hr as single dose; assay type: organism-based; details: in vivo; outline: as §1
[16] = test system: Blood; assay: Cmax in healthy human whole blood assessed as radioactivity at 1500 mg, iv infusion for 1 hr as single dose; assay type: ADME, organism-based; set-up: dose 1500 mg, route intravenous; details: in vivo; outline: as §3
[17] = Drug recovery in healthy human feces at 1500 mg, iv infusion for 1 hr as single dose after 240 hrs; assay type: ADME, organism-based; details: faeces, read-out: Drug recovery
[18] = Drug metabolism in healthy human urine assessed as (S)-3-(3-(acetamidomethyl)-1-hydroxy-1,3-dihydrobenzo[c][1,2]oxaborol-7-yloxy)propanoicacid formation at 1500 mg, iv infusion for 1 hr as single dose by mass spectrometry; assay type: ADME, organism-based; details: in vivo
Outline: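 Urine was collected through 336 h after a 1500 mg [14C] i.v. 1-h infusion to six men. Samples were pooled by weight (0–120 h per subject; 120–336 h composite) and centrifuged. Profiling used HPLC (Atlantis T3, ammonium acetate pH 4.5/methanol, 30°C) with fraction radioactivity counting. Identity came from Orbitrap positive-ion accurate mass. Values were given as % dose, corrected for recovery.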

[19] = Drug recovery in healthy human feces assessed as total radioactivity at 1500 mg, iv infusion for 1 hr as single dose after 120 to 336 hrs by HPLC method; assay type: ADME, organism-based; details: in vivo, in the assay text read “0 to 120 hrs” for “120 to 336 hrs”
Outline: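 Feces were collected at 24-h intervals through 336 h after a 1500 mg [14C] i.v. 1-h infusion. Samples were homogenised with water and duplicate aliquots combusted for LSC. For profiling, 0–120 h pools were extracted twice with acetonitrile:methanol:water:formic acid, reconstituted, and analysed by radio-HPLC. Values were reported as % dose.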

[20] = test system: Plasma; assay: Tmax in healthy human plasma assessed as radioactivity at 1500 mg, iv infusion for 1 hr as single dose; assay type: ADME, organism-based; details: in vivo; outline: as §4
[21] = Drug metabolism in cynomolgus monkey lung S9 fraction assessed as (S)-3-(3-(aminomethyl)-1-hydroxy-1,3-dihydrobenzo[c][1,2]oxaborol-7-yloxy)propanoicacid formation at 50 to 500 uM after 3 hrs by liquid scintillation counting in presence of NAD+; assay type: ADME, Macaca fascicularis; details: s9, 3 h; outline: as §2
[22] = Drug recovery in healthy human urine at 1500 mg, iv infusion for 1 hr as single dose after 216 hrs; assay type: ADME, organism-based; details: read-out: Drug recovery
[23] = Drug recovery in healthy human feces at 1500 mg, iv infusion for 1 hr as single dose after 168 hrs; assay type: ADME, organism-based; details: faeces, read-out: Drug recovery

With Cl.N[14CH2][C@H]1OB(O)c2c(OCCCO)cccc21 the dose excreted at 168 h [1] was 86.4%, the Activity [2] was “Non-toxic” and the Drug metabolism [3] was “metabolite_not_detected”. The AUC [4] was 193 µg·h/mL, the dose excreted at 192 h [5] was 95% and the dose excreted at 144 h [6] was 85.1%. The Drug metabolism [7] was “metabolite_not_detected”, the Vdss [8] was 116 L and the dose excreted at 336 h [9] was 90.5%. For the same molecule, the Drug metabolism [10] was “metabolite_not_detected”, the dose excreted at 72 h [11] was 81.2% and the dose excreted at 120 h [12] was 83.4%. The dose excreted at 336 h [13] was 7.6%, the t1/2 [14] was 96 h and the Activity [15] was “Non-toxic”. For the same molecule, the Cmax [16] was 43700 ng/mL, the dose excreted at 240 h [17] was 7.6% and the Drug recovery [18] was “metabolite_detected”. For the same molecule, the Drug recovery [19] was 6%, the Tmax [20] was 0.917 h and the Drug metabolism [21] was “metabolite_not_detected”. For the same molecule, the dose excreted at 216 h [22] was 88.2% and the dose excreted at 168 h [23] was 7.6%.
